Assay results from ChEMBL document CHEMBL1629601, “In vitro susceptibility of field isolates of Leishmania donovani to Miltefosine and amphotericin B: correlation with sodium antimony gluconate susceptibility and implications for treatment in areas of endemicity” (2009).
In brackets after ≈: the same amount, converted by molar mass.

Assays:
Type in all cases: functional
Leishmania donovani [1] = test: Antimicrobial activity against Leishmania donovani K481 amastigote; conditions: read-out: ED50 (the source's name)
Leishmania donovani [2] = test: Decrease in LdMT gene expression in Leishmania donovani K417 by RT-PCR method
Outline: (§1)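 VL field isolates of L. donovani. Transcript levels of LdMT or LdRos3 were measured by real-time RT-PCR with SYBR green and analysed by the 2−ΔΔCt method. The expression index is the ratio of gene expression to that of the standard L. donovani strain LdAG83, and a decrease is relative to LdAG83. Values are means of three independent experiments.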

Leishmania donovani [3] = test: Antimicrobial activity against Leishmania donovani LdAG83 amastigote; conditions: read-out: ED50 (the source's name)
Leishmania donovani [4] = test: Antimicrobial activity against Leishmania donovani K80 amastigote; conditions: read-out: ED50 (the source's name)
Leishmania donovani [5] = test: Antimicrobial activity against Leishmania donovani K80 promastigote; conditions: read-out: ED50 (the source's name)
Leishmania donovani [6] = test: Antimicrobial activity against Leishmania donovani K439 amastigote; conditions: read-out: ED50 (the source's name)
Leishmania donovani [7] = test: Decrease in LdMT gene expression in Leishmania donovani K132 by RT-PCR method
Outline: (§2)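 LdMT transcript levels were measured by real-time RT-PCR with SYBR green and analysed by the 2−ΔΔCt method. They are expressed as an expression index, the ratio relative to reference strain LdAG83, and are the mean of three independent experiments.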

Leishmania donovani [8] = test: Decrease in LdMT gene expression in Leishmania donovani K111 by RT-PCR method; outline: as §2
Leishmania donovani [9] = test: Decrease in LdMT gene expression in Leishmania donovani K135 by RT-PCR method; outline: as §2
Leishmania donovani [10] = test: Antimicrobial activity against Leishmania donovani K251 amastigote; conditions: read-out: ED50 (the source's name)
Leishmania donovani [11] = test: Antimicrobial activity against Leishmania donovani K133 promastigote; conditions: read-out: ED50 (the source's name)
Leishmania donovani [12] = test: Antimicrobial activity against Leishmania donovani K135 promastigote; conditions: read-out: ED50 (the source's name)
Leishmania donovani [13] = test: Antimicrobial activity against Leishmania donovani K516 amastigote; conditions: read-out: ED50 (the source's name)
Leishmania donovani [14] = test: Antimicrobial activity against Leishmania donovani K509 promastigote; conditions: read-out: ED50 (the source's name)
Leishmania donovani [15] = test: Decrease in LdRoS3 gene expression in Leishmania donovani K192 by RT-PCR method; outline: as §1
Leishmania donovani [16] = test: Antimicrobial activity against Leishmania donovani K135 amastigote; conditions: read-out: ED50 (the source's name)
Leishmania donovani [17] = test: Antimicrobial activity against Leishmania donovani K417 promastigote; conditions: read-out: ED50 (the source's name)
Leishmania donovani [18] = test: Decrease in LdRoS3 gene expression in Leishmania donovani K251 by RT-PCR method; outline: as §1
Leishmania donovani [19] = test: Decrease in LdMT gene expression in Leishmania donovani K149 by RT-PCR method; outline: as §2
Leishmania donovani [20] = test: Antimicrobial activity against Leishmania donovani K509 amastigote; conditions: read-out: ED50 (the source's name)
Leishmania donovani [21] = test: Decrease in LdRoS3 gene expression in Leishmania donovani K498 by RT-PCR method; outline: as §1
Leishmania donovani [22] = test: Antimicrobial activity against Leishmania donovani K216 promastigote; conditions: read-out: ED50 (the source's name)
Leishmania donovani [23] = test: Antimicrobial activity against Leishmania donovani K439 promastigote; conditions: read-out: ED50 (the source's name)
Leishmania donovani [24] = test: Decrease in LdRoS3 gene expression in Leishmania donovani K133 by RT-PCR method; outline: as §1
Leishmania donovani [25] = test: Decrease in LdMT gene expression in Leishmania donovani K439 by RT-PCR method; outline: as §1
Leishmania donovani [26] = test: Decrease in LdMT gene expression in Leishmania donovani K417M20 by RT-PCR method
Outline: (§3)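 MIL-resistant M20 parasites were generated by raising the MIL concentration stepwise up to 20 μg/ml. LdMT or LdRos3 expression was quantified by real-time RT-PCR (SYBR green, 2−ΔΔCt method) and reported as an expression index, the ratio to the standard strain LdAG83. A decrease is relative to LdAG83. Values are means of three independent experiments.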

Leishmania donovani [27] = test: Antimicrobial activity against Leishmania donovani K149 promastigote; conditions: read-out: ED50 (the source's name)
Leishmania donovani [28] = test: Decrease in LdRoS3 gene expression in Leishmania donovani K417M20 by RT-PCR method; outline: as §3
Leishmania donovani [29] = test: Antimicrobial activity against Leishmania donovani K111 amastigote; conditions: read-out: ED50 (the source's name)
Leishmania donovani [30] = test: Decrease in LdRoS3 gene expression in Leishmania donovani K417 by RT-PCR method; outline: as §1
Leishmania donovani [31] = test: Decrease in LdMT gene expression in Leishmania donovani K251 by RT-PCR method; outline: as §1
Leishmania donovani [32] = test: Antimicrobial activity against Leishmania donovani K111 promastigote; conditions: read-out: ED50 (the source's name)
Leishmania donovani [33] = test: Decrease in LdMT gene expression in Leishmania donovani K498 by RT-PCR method; outline: as §1
Leishmania donovani [34] = test: Antimicrobial activity against Leishmania donovani K132 promastigote; conditions: read-out: ED50 (the source's name)
Leishmania donovani [35] = test: Decrease in LdRoS3 gene expression in Leishmania donovani K80 by RT-PCR method; outline: as §1
Leishmania donovani [36] = test: Decrease in LdMT gene expression in Leishmania donovani K80 by RT-PCR method; outline: as §1
Leishmania donovani [37] = test: Decrease in LdRoS3 gene expression in Leishmania donovani K435 by RT-PCR method; outline: as §1
Leishmania donovani [38] = test: Decrease in LdMT gene expression in Leishmania donovani K133 by RT-PCR method; outline: as §2
Leishmania donovani [39] = test: Antimicrobial activity against Leishmania donovani K149 amastigote; conditions: read-out: ED50 (the source's name)
Leishmania donovani [40] = test: Antimicrobial activity against Leishmania donovani K417 amastigote; conditions: read-out: ED50 (the source's name)
Leishmania donovani [41] = test: Decrease in LdRoS3 gene expression in Leishmania donovani K216 by RT-PCR method; outline: as §1

CCCCCCCCCCCCCCCCOP(=O)([O-])OCC[N+](C)(C)C [MILTEFOSINE] was tested, and the EC50 (Leishmania donovani [1]) was 2.32 µg/mL (≈ 5.69 µM), the “fold change (FC)” value (Leishmania donovani [2]) was 1.88 and the EC50 (Leishmania donovani [3]) was 0.85 µg/mL (≈ 2.09 µM). The EC50 (Leishmania donovani [4]) was 1.32 µg/mL (≈ 3.24 µM), the EC50 (Leishmania donovani [5]) was 1.58 µg/mL (≈ 3.88 µM) and the EC50 (Leishmania donovani [6]) was 1.07 µg/mL (≈ 2.63 µM). The “fold change (FC)” value (Leishmania donovani [7]) was 5.5, the “fold change (FC)” value (Leishmania donovani [8]) was 3.4 and the “fold change (FC)” value (Leishmania donovani [9]) was 2.86. For the same compound, the EC50 (Leishmania donovani [10]) was 1.59 µg/mL (≈ 3.9 µM), the EC50 (Leishmania donovani [11]) was 0.83 µg/mL (≈ 2.04 µM) and the EC50 (Leishmania donovani [12]) was 0.86 µg/mL (≈ 2.11 µM). For the same compound, the EC50 (Leishmania donovani [13]) was 2.02 µg/mL (≈ 4.96 µM), the EC50 (Leishmania donovani [14]) was 1.94 µg/mL (≈ 4.76 µM) and the “fold change (FC)” value (Leishmania donovani [15]) was 1.9. For the same compound, the EC50 (Leishmania donovani [16]) was 0.72 µg/mL (≈ 1.77 µM), the EC50 (Leishmania donovani [17]) was 1.72 µg/mL (≈ 4.22 µM) and the “fold change (FC)” value (Leishmania donovani [18]) was 52.63. The “fold change (FC)” value (Leishmania donovani [19]) was 1.08, the EC50 (Leishmania donovani [20]) was 2.16 µg/mL (≈ 5.3 µM) and the “fold change (FC)” value (Leishmania donovani [21]) was 7.63. For the same compound, the EC50 (Leishmania donovani [22]) was 0.76 µg/mL (≈ 1.86 µM), the EC50 (Leishmania donovani [23]) was 0.87 µg/mL (≈ 2.13 µM) and the “fold change (FC)” value (Leishmania donovani [24]) was 4.52. The “fold change (FC)” value (Leishmania donovani [25]) was 4.76, the “fold change (FC)” value (Leishmania donovani [26]) was 11.3 and the EC50 (Leishmania donovani [27]) was 1.56 µg/mL (≈ 3.83 µM). The “fold change (FC)” value (Leishmania donovani [28]) was 100, the EC50 (Leishmania donovani [29]) was 0.85 µg/mL (≈ 2.09 µM) and the “fold change (FC)” value (Leishmania donovani [30]) was 5.02. The “fold change (FC)” value (Leishmania donovani [31]) was 7.68, the EC50 (Leishmania donovani [32]) was 0.47 µg/mL (≈ 1.15 µM) and the “fold change (FC)” value (Leishmania donovani [33]) was 1.38. The EC50 (Leishmania donovani [34]) was 0.53 µg/mL (≈ 1.3 µM), the “fold change (FC)” value (Leishmania donovani [35]) was 1.71 and the “fold change (FC)” value (Leishmania donovani [36]) was 1.24. For the same compound, the “fold change (FC)” value (Leishmania donovani [37]) was 4.76, the “fold change (FC)” value (Leishmania donovani [38]) was 1.5 and the EC50 (Leishmania donovani [39]) was 1.57 µg/mL (≈ 3.85 µM). For the same compound, the EC50 (Leishmania donovani [40]) was 1.9 µg/mL (≈ 4.66 µM) and the “fold change (FC)” value (Leishmania donovani [41]) was 9.43.
